# Screening results: PubChem, several laboratories
# Compounds with a hit are over-represented: about 3.4% of the library has one in this group of screens.
# PHOSPHO1 block: PHOSPHO1 (human) inhibition | Q8TCT1 | recombinant PHOSPHO1, absorbance phosphatase assay | inhibition, % at 13.3 µM | 290,000 tested, 1.1% active | AID 1565; in the data active = inhibition above about 60%
# Efa HMGR inh: inhibitors of class II HMG-CoA reductase from Enterococcus faecalis | purified E. faecalis HMGR, NADPH absorbance 340 nm kinetic | inhibition, % at 10 µM | 190,000 tested, 0.41% active | AID 1066;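 active = inhibition above a set limit, the median over all tested compounds plus 3 SD, cut at about 9.5% in these data; inconclusive = no clear call, values can overlap the other calls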;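 note: enzyme runs in reverse so mevalonate oxidation gives rising NADPH absorbance; 0% = complete reaction with DMSO and 100% = background rate lacking mevalonate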
# RanGTP-Impb inh: disruptors of Ran-importin-beta complex formation – biochemical, FRET, CFP-Ran, YFP-importin-beta, homogeneous, primary screen; 300,000 tested, 1.1% active; inhibition, % (no concentration beside the values); cell-free CFP-Ran/YFP-importin-beta FRET ratio;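 active = more than half of the replicate wells show a fall in the fluorescence ratio signal beyond about 16%, limit read from the data, passing the limit was not always enough; inconclusive = exactly half of the replicate wells pass the set limit; inactive = fewer than half of replicates pass the limit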;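 note: 0% = DMSO wells and 100% = Ran loaded with GDP instead of GTP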
# Wee1 stabilizer: human Wee1 degradation inhibition, primary screen | P30291 | AID 1321 | 220,000 tested, 1.2% active | HeLa Luc-Wee1K328M stability, luciferase luminescence; 100% = proteasome inhibitor MG132 effect | reporter increase, % at 5 µM;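 active = activation above the mean of all tested compounds plus 3 SD, set per screening run, cut at about 8.8% in these data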;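 note: cells exposed to compound for 20 h before luminescence read; 0% = DMSO alone and 100% = MG132 at 30 µM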
# Runt-CBFb FRET: inhibitors of human RUNX1 Runt domain binding to CBFb | Cerulean-Runt/Venus-CBFb FRET ratio 530/480, 1 h | inhibition, % at 20 µM | 220,000 tested, 0.46% active;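 active = inhibition over about 50% at 20 µM in the single-dose screen, limit read from the data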;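 note: 0% = DMSO wells and 100% = excess unlabeled CBFb competitor control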
# Target sequence (Q01196 whole entry, looked up, the tested form may be a part): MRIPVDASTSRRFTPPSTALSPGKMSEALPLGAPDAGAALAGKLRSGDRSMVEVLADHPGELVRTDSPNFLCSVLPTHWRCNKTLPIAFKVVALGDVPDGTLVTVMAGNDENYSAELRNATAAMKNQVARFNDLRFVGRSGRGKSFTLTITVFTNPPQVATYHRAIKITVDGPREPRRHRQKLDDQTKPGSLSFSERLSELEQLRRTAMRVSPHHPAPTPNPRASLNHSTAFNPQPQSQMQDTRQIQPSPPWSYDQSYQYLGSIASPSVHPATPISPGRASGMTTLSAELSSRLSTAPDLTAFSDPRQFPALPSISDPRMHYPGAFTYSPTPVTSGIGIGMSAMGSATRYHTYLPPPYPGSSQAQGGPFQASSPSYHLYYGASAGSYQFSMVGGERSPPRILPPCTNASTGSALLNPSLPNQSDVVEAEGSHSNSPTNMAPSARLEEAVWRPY
# Target sequence (Q13951 whole entry, looked up, the tested form may be a part): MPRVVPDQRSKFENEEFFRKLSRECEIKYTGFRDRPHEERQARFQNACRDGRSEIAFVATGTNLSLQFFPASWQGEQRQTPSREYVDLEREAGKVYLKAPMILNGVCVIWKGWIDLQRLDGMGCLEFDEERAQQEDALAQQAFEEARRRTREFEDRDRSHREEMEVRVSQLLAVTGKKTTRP
#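 Assay system: Cerulean-Runt domain / Medium: Tris 50 mM pH 7.5, KCl, K2SO4, 0.01% BSA / Timing: protein complex preformed 1 h, compound exposure 1 h, room temperature, dark / Measured by: FRET, excitation 422 nm, emission at 530 and 480 nm / Evaluation: loss of energy transfer signal / Control set: 5 µM unlabeled CBFb as full-inhibition high control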
# Runt-SMMHC FRET: inhibitors of human RUNX1 Runt domain binding to CBFb-SMMHC; 220,000 tested, 0.74% active; inhibition, % at 20 µM; Q01196+Q13951; Cerulean-Runt/Venus-CBFb-SMMHC FRET ratio 530/480, 1 h;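 active = mean inhibition across duplicate retests at 20 µM reaching about 50%, limit read from the data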;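 note: 0% = DMSO wells and 100% = wells with excess untagged CBFb-SMMHC; inhibitors lower the FRET ratio by blocking Runt binding to CBFb-SMMHC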
# Wee1 stab conf: confirmation of human Wee1 degradation inhibitors; activation, % at 5 µM; AID 1410; shares compounds with Wee1 stabilizer; HeLa Luc-Wee1K328M degradation, luminescence; vehicle 0%, proteasome-blocked wells 100%; 1,100 tested, 4% active; in the data active = activation above about 8.9%
# Runt-CBFb TRFRET: inhibitors of human RUNX1 Runt domain binding to CBFb | inhibition, % at 20 µM | TR-FRET RUNX1 Runt domain-CBFb binding | shares compounds with Runt-CBFb FRET | AID 1502 | 480 tested, 20% active; in the data active = inhibition above about 40%
# YIC FRET counter: counter-screen: alters YIC FRET probe signal; AID 435026; Purified YIC probe, intramolecular FRET ratio YFP/CFP; 1,000 tested, 40% active; IC50, µM; shares compounds with RanGTP-Impb inh;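 active = fitted half-maximal inhibitory concentration no more than tenfold above the top dose tested; inconclusive = flat fit with 30 to 70% activity, or poor fit; inactive = half-maximal concentration beyond tenfold above the top dose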
# * marks the source's active call; other numbers are inactive results; ? = inconclusive; . = no result shown.
SMILES,PHOSPHO1 block,Efa HMGR inh,RanGTP-Impb inh,Wee1 stabilizer,Runt-CBFb FRET,Runt-SMMHC FRET,Runt-CBFb TRFRET,others
C=CCc1cccc(/C=N/NC(=O)c2ccc3nc[nH]c3c2)c1O,41,.,1,.,.,.,.,
Cc1ccc(C(=O)Nc2cccc(C(=O)O)c2)cc1S(=O)(=O)N1CCCCC1,-5,-2,.,0,-1,-7,.,
O=C(O)CSCC(=O)Nc1cc(C(F)(F)F)ccc1Cl,3,-1,5,2,-1,0,.,
CN1C=CC2=C(C#N)C(N)C(C#N)(C#N)C(c3ccccc3)C2C1 (centres undefined),18,4,40*,0,71*,62*,32,
CCCCCC(=O)Nc1cc(S(=O)(=O)N2CCCCC2)ccc1N1CCOCC1,5,.,6,.,.,.,.,
COc1cccc(NC(=S)N2CCN(C/C=C/c3ccccc3)CC2)c1,-36,0,3,0,2,-2,.,
COc1ccc(-c2nc(NC(=O)c3n[nH]c(=O)c4ccccc34)sc2C)cc1,-9,2,22*,32*,-14,-33,.,Wee1 stab conf=-3;YIC FRET counter=>50
CCOC(=O)c1cc2c(=O)n3ccccc3nc2n(CC2CCCO2)c1=NC(=O)/C=C/c1ccccc1 (centres undefined),32,-4,-4,5,81*,86*,33,
Cc1ncoc1C(=O)Nc1ncc([N+](=O)[O-])s1,15,-3,1,14*,64*,27,20,Wee1 stab conf=8
O=C(O)COc1ccccc1/C=N/NC(=O)CSc1nnc(SCc2ccccc2)s1,27,.,3,-4,-2,-3,.,
Cc1ccc2nc(C)cc(C(=O)N/N=C/c3ccncc3)c2c1,19,.,0,.,.,.,.,
Cc1ccc(NC(=O)CN(C)S(=O)(=O)c2ccc3[nH]c(=O)oc3c2)c(C)c1,38,.,4,.,.,.,.,
CCN1CCc2nc(NC(=O)C(c3ccccc3)c3ccccc3)sc2C1,8,1,?,11*,51*,106*,-8,Wee1 stab conf=0
Cc1ccc(N2C(=O)C(Cl)=C(N3CCOCC3)C2=O)cc1Cl,6,-4,0,-2,65*,54*,20,
CCc1ccccc1NC(=O)/C(C#N)=C/c1ccc(Sc2ccccc2)o1,8,-8,14,1,-21,-44,.,
CN(C)/C=C1\NC(=S)N(c2ccccc2)C1=O,-11,1,-2,0,14,4,.,
NS(=O)(=O)c1ccc(S(=O)(=O)N(CCc2ccccc2)Cc2ccccn2)cc1,24,.,2,.,.,.,.,
CCCCCn1c(SCCc2ccccc2)nc2c1c(=O)[nH]c(=O)n2C,1,-1,-1,0,3,20,.,
Cc1ccc(C(=O)OCC(=O)Nc2cc(S(C)(=O)=O)ccc2Cl)cc1S(=O)(=O)N1CCCCC1,.,.,5,.,.,.,.,
O=C(Cc1ccccc1)Nc1ccccc1C(=O)N1CCCCC1,5,.,1,.,.,.,.,
Cc1c(NS(=O)(=O)c2ccc3c(c2)CCN3C(=O)C2CC2)c(=O)n(-c2ccccc2)n1C,27,-1,2,0,57*,-8,-10,
CCS(=O)(=O)N1Cc2ccccc2CC1C(=O)Nc1ccc(C)cc1 (centres undefined),-1,1,1,1,1,-4,.,
N#C/C(=C\c1cn[nH]c1-c1ccccc1Br)C(=O)O,27,-6,-1,13*,0,3,.,Wee1 stab conf=-1
CC(C)C(=O)N(c1ccc2oc(=O)sc2c1)S(=O)(=O)c1cccs1,87*,2,0,-1,58*,37,38,
CCNC(=S)N(Cc1cc2cc(C)ccc2[nH]c1=O)C1CCCC1,1,-1,-5,3,58*,43,13,
COc1ccc(/C=C/C(=O)c2ccccn2)cc1,16,-6,7,12*,24,28,.,Wee1 stab conf=-1
